From ChEMBL document CHEMBL1165934, “Synthesis and in vitro toxicity of 4-MTA, its characteristic clandestine synthesis byproducts and related sulfur substituted alpha-alkylthioamphetamines” (Bioorg Med Chem, 2010)

Key:
HEK293 [1] = assay: Cytotoxicity against human HEK293 cells assessed as cell viability after 48 hrs by neutral red assay; type: cell-based; details: HEK293, 48 h
Summary of the method: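 HEK293 cells grown in DMEM with 10% FBS and 2 mM L-glutamine. Seeded at 5x10^4 cells/well and grown to sub-confluence (24-36 h), then exposed 48 h. Neutral red dye was added for 3 ± 1 h, then solubilised in 50% ethanol-1% acetic acid. A540 read with A690 background. Viability was taken as % of vehicle. pEC50 came from a sigmoidal fit (Hill slope 1) over 4 concentrations, triplicate, two independent days.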

HEK293 [2] = assay: Cytotoxicity against human HEK293 cells over expressing human SERT assessed as cell viability after 48 hrs by neutral red assay; type: cell-based; details: HEK293, 48 h
Summary of the method: (§1)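 Stably transfected HEK293 lines, passage ≤30, kept in DMEM with 10% FBS, 2 mM L-glutamine and Geneticin. Cells seeded at 5x10^4/well and grown to sub-confluence (24-36h), then exposed 48h. Neutral red uptake for 3 ± 1 h, then ethanol/acetic acid solubilisation, A540 minus 690 nm. Viability taken relative to vehicle. Range 1 µM-1 mM, 4 concentrations in triplicate on two independent days. pEC50 from sigmoidal fit (Hill slope 1).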

HEK293 [3] = assay: Cytotoxicity against human HEK293 cells over expressing human NET assessed as cell viability after 48 hrs by neutral red assay; type: cell-based; details: HEK293, 48 h; summary of the method: as §1
HEK293 [4] = assay: Cytotoxicity against human HEK293 cells over expressing human DAT assessed as cell viability after 48 hrs by neutral red assay; type: cell-based; details: HEK293, 48 h; summary of the method: as §1
PC-12 [5] = assay: Cytotoxicity against rat PC12 cells assessed as cell viability after 48 hrs by neutral red assay; type: cell-based; details: PC-12, 48 h
Summary of the method: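 PC-12 (rat pheochromocytoma) cells on collagen were differentiated 7 days with 100 ng/ml NGF in low-serum DMEM/F12. Seeded at 5x10^4/well, then exposed 48h. Neutral red uptake for 3 ± 1 h, solubilised, A540 (690 nm background). Viability taken against vehicle. Tested 1 µM-1 mM, 4 concentrations in triplicate on two independent days. pEC50 by sigmoidal non-linear regression (Hill slope 1).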

SH-SY5Y = assay: Cytotoxicity against human SH-SY5Y cells assessed as cell viability after 48 hrs by neutral red assay; type: cell-based
Summary of the method: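 SH-SY5Y grown in DMEM/F12 (1:1) with 10% FBS, 1 mM pyruvate, 2 mM glutamine and 0.1 mM non-essential amino acids, at 37 °C. Seeded 5x10^4 cells/well, treated 48 h, then neutral red uptake for 3 ± 1 h. Absorbance read at 540 nm (690 nm background). Viability was expressed as % of vehicle-treated cells. pEC50 came from a nonlinear sigmoidal fit (Hill slope 1), with 4 concentrations in triplicate on two separate days.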

PC-12 [6] = assay: Cytotoxicity against rat PC12 cells assessed as cell viability at 1 mM after 48 hrs by neutral red assay; type: cell-based; details: pc-12, 48 h, 1000 µM
Summary of the method: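 Undifferentiated PC-12 cells (rat pheochromocytoma) were seeded at 5x10^4 on collagen and differentiated for seven days with 100 ng/ml NGF in low-serum DMEM/F12. They were then exposed for 48 h to single concentrations. Neutral red staining lasted 3 ± 1 h, with absorbance at 540 nm (690 nm background). Viability was taken as % of vehicle, and each concentration was compared with untreated cells by one-way ANOVA.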

[7] = Selectivity ratio of IC50 for SERT to IC50 for DAT
[8] = Selectivity ratio of IC50 for SERT to IC50 for NET
[9] = molecular target: Sodium-dependent serotonin transporter (Homo sapiens, UniProt P31645); assay: Binding affinity to human SERT
Sodium-dependent serotonin transporter, sequence (P31645 whole entry): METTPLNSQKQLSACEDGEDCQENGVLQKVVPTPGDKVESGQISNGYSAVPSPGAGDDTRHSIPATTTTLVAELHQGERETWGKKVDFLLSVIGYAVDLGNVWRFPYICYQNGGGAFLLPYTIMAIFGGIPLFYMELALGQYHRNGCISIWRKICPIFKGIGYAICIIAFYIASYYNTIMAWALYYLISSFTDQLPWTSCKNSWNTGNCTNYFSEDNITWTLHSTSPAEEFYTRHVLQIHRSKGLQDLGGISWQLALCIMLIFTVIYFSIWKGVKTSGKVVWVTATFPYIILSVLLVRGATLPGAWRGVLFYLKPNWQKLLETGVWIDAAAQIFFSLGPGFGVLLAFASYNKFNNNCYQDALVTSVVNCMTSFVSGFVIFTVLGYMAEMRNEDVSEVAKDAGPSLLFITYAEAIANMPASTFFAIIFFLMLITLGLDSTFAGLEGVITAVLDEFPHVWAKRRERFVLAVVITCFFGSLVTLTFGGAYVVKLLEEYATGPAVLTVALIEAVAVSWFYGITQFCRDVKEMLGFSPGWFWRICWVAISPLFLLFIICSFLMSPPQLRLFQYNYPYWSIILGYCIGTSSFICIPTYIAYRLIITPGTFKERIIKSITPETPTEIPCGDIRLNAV

SMILES | EC50 (HEK293 [1]) [µM] | EC50 (HEK293 [2]) [µM] | EC50 (HEK293 [3]) [µM] | EC50 (HEK293 [4]) [µM] | EC50 (PC-12 [5]) [µM] | EC50 (SH-SY5Y) [µM] | Activity (PC-12 [6]) | Ratio IC50 [7] | Ratio IC50 [8] | IC50 [9] [nM]
CSc1ccc(CC(C)NC=O)cc1 (configuration not stated) | 2880 | 1350 | 372 | 2290 | > 10000 | > 10000 | Non-toxic | – | – | –
CCNC(Cc1ccc(SC)cc1)Cc1ccc(SC)cc1 | 17 | 25.7 | 263 | 26.9 | 229 | 13.8 | Toxic | – | – | –
CCc1nc(Cc2ccc(SC)cc2)c(C)cc1-c1ccc(SC)cc1 | 18.6 | 34.7 | 29.5 | 26.9 | 29.5 | 178 | – | – | – | –
CSc1ccc(CC(C)N)cc1 (configuration not stated) [4-METHYLTHIOAMPHETAMINE] | – | 22.4 | 22.4 | 41.7 | 295 | 513 | – | 3070 | 2370 | –
CCC(Cc1ccc(SC)cc1)NC=O (configuration not stated) | 61.7 | 64.6 | 79.4 | 1120 | 741 | > 10000 | Toxic | – | – | –
CNC(C)Cc1ccc2c(c1)OCO2 (configuration not stated) [MIDOMAFETAMINE] | – | 490 | 1550 | 1950 | – | – | – | – | – | –
CSc1ccc(CC(Cc2ccc(SC)cc2)NC(C)=O)cc1 | 50.1 | 38.9 | 25.7 | 83.2 | 4170 | 603 | Non-toxic | – | – | –
CSc1ccc(Cc2ccncn2)cc1 | 9.33 | 16.6 | 63.1 | 11.7 | 67.6 | 2950 | – | – | – | –
CCC(Cc1ccc(SC)cc1)NC (configuration not stated) | – | 55 | 66.1 | 417 | – | – | – | – | – | –
CSc1ccc(C/C(C)=N/O)cc1 | 3020 | 214 | 1740 | 67.6 | 776 | 339 | Toxic | – | – | –
CC(N)Cc1ccc2c(c1)OCO2 (configuration not stated) [TENAMFETAMINE] | – | 692 | 589 | 5890 | – | – | – | – | – | 478
CSc1ccc(CC(Cc2ccc(SC)cc2)NC=O)cc1 | – | 50.1 | 457 | 87.1 | 38 | 32.4 | – | – | – | –
CSc1ccc(CC(N)Cc2ccc(SC)cc2)cc1 | 22.4 | 24.5 | 126 | 25.1 | 631 | 18.6 | Toxic | – | – | –
CSc1ccc(CC(C)NC(C)Cc2ccc(SC)cc2)cc1 (configuration not stated) | 16.2 | 25.7 | 25.1 | 26.3 | 27.5 | 22.4 | – | – | – | –
